Three molecules from paper PMC3618282 (International journal of pharmaceutics, 2012) can be followed below.

Square brackets hold non-standard residues; d marks the D form. Peptide text beside a SMILES is read from it. Sar = CNCC(=O)O

The term Km denotes the concentration of substrate that gives half-maximal velocity. Broadly, the Papp A→B is the apparent permeability from the apical to the basolateral side of a cell layer. A high value points to fast passage. What is called Papp B→A is how fast a substance crosses the layer from the basolateral side.

In data set [1] the test system is apical peptide transporters in MDCKII-BCRP cells. As to the kind of experiment: Apical [3H]Gly-Sar uptake. The class given is in vitro ADME, canine. The gist of the method: (§1)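 Cells under passage 6 were seeded at 7 × 10^4 cells/cm2 in 12-well plates and washed with DPBS pH 7.4. Apical [3H]Gly-Sar (0.5 μCi/mL in DPBS) with unlabeled Gly-Sar (5–250 μM) was incubated 15 min at 37 °C and 4 °C. Stop was ice-cold 200 mM KCl/2 mM HEPES. Lysis in 0.3 N NaOH/0.1% Triton X-100, scintillation counting, normalised to protein. Specific uptake is 37 °C minus 4 °C. Michaelis–Menten fit gave Km and Vmax; efficiency is Vmax/Km; n = 3.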

Data set [2] has as its system apical peptide transporters. In words: Apical [3H]Gly-Sar uptake. The class given is in vitro ADME, canine. The conditions noted are these: dog, MDCKII-BCRP cells (apical uptake), pH 7.4. Summed up:
as §1

Data set [3] has as its system basolateral peptide transporters. In words: Basolateral [3H]Gly-Sar uptake. The class given is in vitro ADME, canine. The following applies: dog, MDCKII-BCRP cells on Transwell inserts (basolateral uptake), pH 7.4. The gist of the method:
(§2)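 Cells under passage 6 were seeded at 2 × 10^5 cells/cm2 on Transwell inserts (0.4 μm pore) and dosed from the basolateral side. [3H]Gly-Sar was given with unlabeled Gly-Sar (0–250 μM) at 4 °C and 37 °C. Specific uptake is 37 °C minus 4 °C, normalised to protein and fitted to Michaelis–Menten for Km and Vmax; n = 3.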

Data set [4] concerns basolateral peptide transporters in MDCKII-BCRP cells. As to the kind of experiment: Basolateral [3H]Gly-Sar uptake. It counts as in vitro ADME, canine. The conditions noted are these: basolateral uptake, MDCKII-BCRP. The gist of the method:
as §2

The subject of data set [5] is apical peptide transporters in MDCKII-MDR1 cells. In words: Apical [3H]Gly-Sar uptake. The class given is in vitro ADME, canine. Summed up:
as §1

The test system of data set [6] is apical peptide transporters. In words: Apical [3H]Gly-Sar uptake. It counts as in vitro ADME, canine. The conditions noted are these: dog, MDCKII-MDR1 cells (apical uptake), pH 7.4. Summed up:
as §1

The subject of data set [7] is basolateral peptide transporters in MDCKII-MRP2 cells. As to the kind of experiment: Basolateral [3H]Gly-Sar uptake. It counts as in vitro ADME, canine. The following applies: basolateral uptake, MDCKII-MRP2. Summed up:
as §2

Data set [8] relates to basolateral peptide transporters. In words: Basolateral [3H]Gly-Sar uptake. The class given is in vitro ADME, canine. The following applies: dog, MDCKII-MRP2 cells on Transwell inserts (basolateral uptake), pH 7.4. The gist of the method: as §2
Data set [9] deals with basolateral peptide transporters in MDCKII-wt cells. As to the kind of experiment: Basolateral [3H]Gly-Sar uptake. It counts as in vitro ADME, canine. The gist of the method:
as §2

Data set [10] has as its system apical peptide transporters. In words: Apical [3H]Gly-Sar uptake. It counts as in vitro ADME, canine. The following applies: dog, MDCKII-MRP2 cells (apical uptake), pH 7.4. Summed up:
as §1

Data set [11] relates to apical peptide transporters in MDCKII-MRP2 cells. In words: Apical [3H]Gly-Sar uptake. The class given is in vitro ADME, canine. The gist of the method: as §1
The test system of data set [12] is basolateral peptide transporters in MDCKII-MDR1 cells. As to the kind of experiment: Basolateral [3H]Gly-Sar uptake. It counts as in vitro ADME, canine. The conditions noted are these: basolateral uptake, MDCKII-MDR1. The gist of the method:
as §2

For data set [13], the system named is basolateral peptide transporters. In words: Basolateral [3H]Gly-Sar uptake. It counts as in vitro ADME, canine. The following applies: dog, MDCKII-MDR1 cells on Transwell inserts (basolateral uptake), pH 7.4. Summed up: as §2
A short description of data set [14]: Transporter-mediated transepithelial Gly-Sar transport. The conditions noted are these: dog; for Papp A→B at 60 min, 0.5 μCi/mL: MDCK-MDR1, AP–BL permeability; for Papp B→A at 60 min, 0.5 μCi/mL: MDCK-MDR1, BL–AP permeability. The class given is in vitro ADME, canine. The gist of the method:
(§3)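 Monolayers under passage 6 were grown on Transwell inserts (2 × 10^5 cells/cm2) and washed with DPBS pH 7.4. Apical 0.5 mL was at pH 4.0–7.4; basolateral 1.5 mL was held at pH 7.4. [3H]Gly-Sar was run AP→BL and BL→AP. Receiver samples were taken over 60 min and replaced with fresh DPBS. Transporter-mediated Papp is [3H]Gly-Sar minus [14C]mannitol passive transport; n = 4.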

Experiment in data set [15]: as above
The conditions noted are these: dog, MDCKII-BCRP. The class given is in vitro ADME, canine. The gist of the method:
as §3

In data set [16] the test system is apical peptide transporters in MDCKII-wt cells. As to the kind of experiment: Apical [3H]Gly-Sar uptake. It counts as in vitro ADME, canine. Summed up: as §1
The nature of data set [17]: Transporter-mediated transepithelial Gly-Sar transport. The class given is in vitro ADME, canine. The following applies: dog. The gist of the method: as §3
Experiment in data set [18]: as above
It counts as in vitro ADME, canine. The conditions noted are these: dog, MDCK, MDCKII-wt. The gist of the method:
as §3

Data set [19] can be described thus: AP–BL [14C]Mannitol permeability. The following applies: dog, MDCK, pH 7.4. It counts as in vitro ADME, canine.
Data set [20] in a line: AP–BL [14C]Mannitol permeability. The class given is in vitro ADME, canine. The conditions noted are these: dog, MDCK-MDR1, pH 7.4.
For data set [21], the system named is apical peptide transporters (PepT1 and PepT2) in MDCKII cell lines. As to the kind of experiment: Inhibition of apical [3H]Gly-Sar uptake by peptide transporter inhibitors. It counts as cell-based, canine. The following applies: inhibitor 100 μM, pH 7.4, 37 °C, 15 min, all four MDCKII cell lines.
The mark [22] stands for this setting: MDCKII-MDR1, AP chamber pH 4.0, BL pH 7.4.
Where [23] appears, read: MDCKII-MDR1, AP chamber pH 5.0, BL pH 7.4.
Setting [24] is: MDCKII-MDR1, AP chamber pH 6.0, BL pH 7.4.
The mark [25] stands for this setting: AP–BL permeability, AP chamber pH 4.0, BL pH 7.4.
[26] abbreviates: AP–BL permeability, AP chamber pH 5.0, BL pH 7.4.
[27] abbreviates: AP–BL permeability, AP chamber pH 6.0, BL pH 7.4.
The mark [28] stands for this setting: BL–AP permeability, AP chamber pH 4.0, BL pH 7.4.
[29] abbreviates: BL–AP permeability, AP chamber pH 5.0, BL pH 7.4.
[30] abbreviates: BL–AP permeability, AP chamber pH 6.0, BL pH 7.4.
Where [31] appears, read: pH 7.4, AP–BL permeability, AP chamber pH 7.4, BL pH 7.4.
The mark [32] stands for this setting: pH 7.4, BL–AP permeability, AP chamber pH 7.4, BL pH 7.4.

For `CN(CC(=O)O)C(=O)CN` [Gly-Sar, Glycylsarcosine] (H-Gly-[Sar]-OH), the “transport efficiency relative to that in wild-type cells” value was approximately 41% in data set [1] (apical peptide transporters, MDCKII-BCRP vs wild-type); “around 25%” in [5] (apical peptide transporters, MDCKII-MDR1 vs wild-type); approximately 30% in data set [11] (apical peptide transporters, MDCKII-MRP2 vs wild-type). In addition, the Vmax in data set [1] (apical uptake, MDCKII-BCRP, low passage) is given as 4.50 ± 0.83 fmol/mg protein/min; in data set [4], 13.07 ± 2.61 fmol/mg protein/min; in data set [5] (apical uptake, MDCKII-MDR1, low passage), 1.30 ± 0.36 fmol/mg protein/min; in [7] it was 8.03 ± 1.78 fmol/mg protein/min; in data set [9], 4.45 ± 0.04 fmol/mg protein/min; in data set [11] (apical uptake, MDCKII-MRP2, low passage), 4.62 ± 0.76 fmol/mg protein/min. In addition, the Vmax was determined as 8.52 ± 0.81 fmol/mg protein/min in data set [12] and 10.76 ± 1.68 fmol/mg protein/min in data set [16] (apical uptake, MDCKII-wt). The “Vmax relative to that in wild-type cells” value in data set [1] (apical uptake, hBCRP-transfected vs wild-type) is given as approximately 42%; in [5] (apical uptake, hMDR1-transfected vs wild-type), “about 12%”; in data set [11] (apical uptake, hMRP2-transfected vs wild-type) it was approximately 43%. The Km at 15 min in [2] was found to be 60.7 ± 8.56 µM; in data set [3], 46.1 ± 2.26 µM; in data set [6], 29.1 ± 3.29 µM; in [8], 64.6 ± 4.09 µM; in data set [10], 84.8 ± 18.6 µM; in [13], 50.9 ± 7.86 µM. Moreover, the Km in [9] turned out to be 13.7 ± 2.22 µM; in data set [16] (apical uptake, MDCKII-wt), 59.7 ± 1.1 µM. Besides, the Papp A→B at 60 min, 0.5 μCi/mL in [14] (setting [22]) came out at 6 ± 0.4 ×10⁻⁶ cm/s; in data set [14] (setting [23]), 6.4 ± 0.5 ×10⁻⁶ cm/s; in data set [14] (setting [24]), 8 ± 0.4 ×10⁻⁶ cm/s; in data set [15] (setting [25]) it was 7.1 ± 0.3 ×10⁻⁶ cm/s; in data set [15] (setting [26]) it was 7.6 ± 1.2 ×10⁻⁶ cm/s; in data set [15] (setting [27]), 10.7 ± 0.7 ×10⁻⁶ cm/s. Moreover, the apparent permeability from apical to basolateral (Papp A→B) at 60 min, 0.5 μCi/mL in data set [15] (setting [31]) is 18.6 ± 1.9 ×10⁻⁶ cm/s; in [17] (AP–BL permeability, MDCKII-MRP2, AP chamber pH 4.0, BL pH 7.4) it was 8.6 ± 1.1 ×10⁻⁶ cm/s; in data set [17] (AP–BL permeability, MDCKII-MRP2, AP chamber pH 5.0, BL pH 7.4), 9.9 ± 0.8 ×10⁻⁶ cm/s; in data set [17] (AP–BL permeability, MDCKII-MRP2, AP chamber pH 6.0, BL pH 7.4), 10.6 ± 0.1 ×10⁻⁶ cm/s; in [17] (pH 7.4, AP–BL permeability, MDCKII-MRP2, AP chamber pH 7.4, BL pH 7.4) it was 17.7 ± 1.4 ×10⁻⁶ cm/s; in data set [18] (setting [25]), 13.1 ± 1.4 ×10⁻⁶ cm/s. Moreover, the values for the Papp A→B at 60 min, 0.5 μCi/mL in data set [18] (setting [26]), in data set [18] (setting [27]) and in [18] (setting [31]) were 14.9 ± 2.8 ×10⁻⁶ cm/s, 22.2 ± 1.9 ×10⁻⁶ cm/s and 36.7 ± 0.2 ×10⁻⁶ cm/s, respectively. Moreover, the Papp B→A at 60 min, 0.5 μCi/mL is 10.1 ± 1.3 ×10⁻⁶ cm/s in data set [14] (setting [22]); 7.6 ± 0.8 ×10⁻⁶ cm/s in data set [14] (setting [23]); 8.2 ± 0.5 ×10⁻⁶ cm/s in data set [14] (setting [24]); 10.9 ± 0.7 ×10⁻⁶ cm/s in data set [15] (setting [28]); 6.5 ± 0.7 ×10⁻⁶ cm/s in [15] (setting [29]); 7.2 ± 0.9 ×10⁻⁶ cm/s in [15] (setting [30]). Besides, the Papp B→A at 60 min, 0.5 μCi/mL stood at 15.6 ± 0.1 ×10⁻⁶ cm/s in [15] (setting [32]); 8.5 ± 0.6 ×10⁻⁶ cm/s in data set [17] (BL–AP permeability, MDCKII-MRP2, AP chamber pH 4.0, BL pH 7.4); 6.3 ± 0.4 ×10⁻⁶ cm/s in data set [17] (BL–AP permeability, MDCKII-MRP2, AP chamber pH 5.0, BL pH 7.4); 7.5 ± 0.5 ×10⁻⁶ cm/s in [17] (BL–AP permeability, MDCKII-MRP2, AP chamber pH 6.0, BL pH 7.4); 15.7 ± 0.6 ×10⁻⁶ cm/s in data set [17] (pH 7.4, BL–AP permeability, MDCKII-MRP2, AP chamber pH 7.4, BL pH 7.4); 9.4 ± 0.4 ×10⁻⁶ cm/s in data set [18] (setting [28]). Also, the Papp B→A at 60 min, 0.5 μCi/mL turned out to be 6.6 ± 0.6 ×10⁻⁶ cm/s in data set [18] (setting [29]), 6 ± 1 ×10⁻⁶ cm/s in data set [18] (setting [30]) and 8 ± 0.9 ×10⁻⁶ cm/s in data set [18] (setting [32]). In addition, the “extracellular pH of maximal apical uptake” value in data set [16] (pH 4.0–7.4 tested, all MDCKII cell lines) was 6.0. The “uptake in MDCKII-wt cells in comparison with transfected cells” value in data set [16] (total apical uptake at 37 °C, pH 7.4) is 3–5 fold.

Take `OC[C@@H](O)[C@@H](O)[C@H](O)[C@H](O)CO` [[^14C]Mannitol, Mannitol]: the Papp A→B at 60 min, 0.125 µCi/mL in data set [19] was 42.1 ± 0.5 ×10⁻⁶ cm/s; in [20], 18.4 ± 0.9 ×10⁻⁶ cm/s.

`CCC(=O)O[C@@H](O[P@](=O)(CCCCc1ccccc1)CC(=O)N1C[C@H](C2CCCCC2)C[C@H]1C(=O)O)C(C)C` [fosinopril, Fosinopril]: in [21], the “effect on apical [3H]Gly-Sar uptake compared to control” value is “significantly reduced apical Gly-Sar uptake”.
